Reference: PMC6272098 (Cancer Science, 2018)

What was measured:
[1] = 21-day oral dosage in mice ref 22; cited from earlier work
COLO-320DM cells = test: BrdU assay; assay type: cell-based, human; settings: 48 h
How it was run: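 Cells were grown in RPMI-1640 with 10% heat-inactivated FBS and exposed to test compound for 48 h before BrdU incorporation was measured. Tukey-Kramer comparison was against DMSO-treated cells. Experiments were repeated at least twice; representative results are shown with standard deviation.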

RKO cells = test: BrdU assay; assay type: cell-based, human; settings: 48 h
How it was run: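 Cells were kept in DMEM with 10% FBS, treated for 48 h, then assayed for BrdU incorporation. DNA synthesis was compared with DMSO-treated (basal) cells by Tukey-Kramer test. Experiments were repeated at least twice; representative data are shown with standard deviation.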

[2] = test system: non-phosphorylated (active) β-catenin; test: Immunofluorescence staining of active β-catenin in COLO-320DM cells; assay type: cell-based, human; settings: 1 μmol/L, 16 h, DMSO 100%
How it was run: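 Cells were exposed to 1 μmol/L test compound for 16 h, then immunostained with anti-non-phosphorylated β-catenin antibody (D13A1, 1:500) and counterstained with DAPI. Fluorescence images were quantified, and intensity was expressed relative to DMSO-treated cells (100%).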

[3] = test system: TCF/LEF reporter activity; test: TCF/LEF luciferase reporter assay, L-Wnt3A-stimulated HEK293T; assay type: cell-based; settings: 30 h
How it was run: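 HEK293T cells were transfected with TCF luciferase reporters. Conditioned medium from L or L‐Wnt3A cells, prepared per the ATCC protocol, was added together with test compound, and luciferase was read after 30 h. Comparison was by Tukey-Kramer test against pTcf7wt-luc-transfected DMSO controls.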

[4] = test system: TCF/LEF reporter activity; test: TCF/LEF luciferase reporter assay, COLO-320DM; assay type: cell-based, human; settings: 30 h
How it was run: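 Cells were transfected with TCF reporter vectors (including pTcf7wt-luc), then exposed to test compound for 30 h and luciferase activity was read. Comparison was by Tukey-Kramer test against pTcf7wt-luc-transfected DMSO-treated cells.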

[5] = test system: tankyrase, Axin1/2, β-catenin; test: Western blot analysis of pharmacodynamic biomarkers in COLO-320DM cells; assay type: cell-based, human; settings: 16 h
How it was run: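 Cells cultured in RPMI-1640 with 10% heat-inactivated FBS were treated for 16 h. Whole cell lysates were then analysed by western blot.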

Structure (SMILES)	Body weight and small intestine histology in mice [1]	DNA synthesis (BrdU) (COLO-320DM cells; 10 μmol/L)	DNA synthesis (BrdU) (COLO-320DM cells; concentrations up to 3 μmol/L)	DNA synthesis (BrdU) (RKO cells)	DNA synthesis (BrdU) relative to basal level (RKO cells; 10 μmol/L)	Immunofluorescence intensity of active β-catenin [2] [%]	TCF/LEF luciferase activity [3]	TCF/LEF reporter activity [4]	Tankyrase, Axin1/2 and β-catenin protein levels (western blot) [5]
COc1ccc(C2(CNC(=O)c3ccc(NC(=O)c4ccco4)cc3)CCOCC2)cc1 [JW55]	no body weight alterations or histological changes in the small intestine	–	–	–	–	–	–	–	–
O=C(c1cc(Cc2n[nH]c(=O)c3ccccc23)ccc1F)N1CCN(C(=O)C2CC2)CC1 [olaparib]	–	marginally inhibited	no effects	resistant	half	106	only marginally inhibited	no effect	did not affect
